2 compounds from ChEMBL document CHEMBL4610093, “Bioreductively Activatable Prodrug Conjugates of Combretastatin A-1 and Combretastatin A-4 as Anticancer Agents Targeted toward Tumor-Associated Hypoxia” (J Nat Prod, 2020) can be followed below.

The test system of series [1] is 4T1. The series is described as follows: Induction of vascular damage in mouse 4T1 cells harboring firefly luciferase reporter gene implanted BALB/C mouse assessed as reduction in light emission at 120 mg/kg, ip measured after 4 hrs by Bioluminescence imaging analysis. It is filed as functional. More on the design: scale not given: the % may be the effect or the level left. The essentials:
(§1)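 Orthotopic 4T1-luc mammary fat pad tumours (10–12 mm) in female BALB/c mice. Single IP dose of 120 mg/kg in saline given right after baseline imaging. Dynamic BLI over about 20 min after subcutaneous D-luciferin (120 mg/kg), repeated with fresh luciferin at 4, 24 and 48 h. Signal compared by area under the light emission curve.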

In series [2] the test system is 4T1. The series is described as follows: Induction of vascular damage in mouse 4T1 cells harboring firefly luciferase reporter gene implanted BALB/C mouse assessed as reduction in light emission at 120 mg/kg, ip measured up to 72 hrs by Bioluminescence imaging analysis. The class given is functional. Details: scale not given: the % may be the effect or the level left. The essentials:
as §1
In general terms: A reporter such as luciferase makes a cellular process visible.

Series [3] relates to 4T1. The series is described as follows: Induction in necrosis in tumor of BALB/C mouse implanted with mouse 4T1 cells harboring firefly luciferase reporter gene at 120 mg/kg, ip measured after 72 to 96 hrs by hematoxylin and eosin staining based assay (reference value: 46%). The class given is functional.
Series [4] concerns A549. The series is described as follows: Cytotoxicity against human A549 cells incubated for 4 hrs in anoxic condition followed by oxic exposure for 48 hrs by sulforhodamine B assay. It is filed as functional. The essentials:
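Anoxic arm: A549 cells handled in an anaerobic chamber (≤10 ppm O2) with medium and plates preconditioned ≥48 h. 6000 cells/well, 2 h attachment. Serial dilutions from DMSO stocks, top final concentration 50 µg/mL, in duplicate. 4 h anaerobic drug exposure, then 48 h aerobic, then SRB readout.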
For orientation: The SRB assay estimates cell density from bound dye.

Series [5] deals with T1, NADPH-cytochrome P450 oxidoreductase (Rattus norvegicus, UniProt P00388).
T1 sequence (P00388 whole entry): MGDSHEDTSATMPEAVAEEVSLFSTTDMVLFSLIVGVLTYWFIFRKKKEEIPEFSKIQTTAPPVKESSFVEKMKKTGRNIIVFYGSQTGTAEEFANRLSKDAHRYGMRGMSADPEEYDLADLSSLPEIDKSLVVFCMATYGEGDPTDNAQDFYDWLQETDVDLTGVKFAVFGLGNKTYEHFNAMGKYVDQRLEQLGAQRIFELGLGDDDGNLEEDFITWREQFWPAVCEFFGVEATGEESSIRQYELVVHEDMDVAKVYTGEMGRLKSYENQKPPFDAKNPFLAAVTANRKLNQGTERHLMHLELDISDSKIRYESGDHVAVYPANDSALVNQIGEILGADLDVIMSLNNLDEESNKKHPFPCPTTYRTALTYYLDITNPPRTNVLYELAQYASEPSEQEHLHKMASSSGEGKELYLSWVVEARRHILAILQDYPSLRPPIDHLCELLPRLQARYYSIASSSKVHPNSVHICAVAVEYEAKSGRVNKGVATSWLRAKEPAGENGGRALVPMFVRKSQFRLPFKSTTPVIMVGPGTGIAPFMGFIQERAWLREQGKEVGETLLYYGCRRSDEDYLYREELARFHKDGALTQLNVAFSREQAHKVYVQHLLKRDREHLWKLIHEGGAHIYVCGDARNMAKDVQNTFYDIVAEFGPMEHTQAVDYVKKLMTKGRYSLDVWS
The series is described as follows: Substrate activity at rat NADPH-cytochrome P450 oxidoreductase expressed in supersomes assessed as compound cleavage after 90 mins in anaerobic condition by HPLC analysis. The note with it: read-out: Drug degradation. The gist of the method: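 Rat POR supersomes (0.006 U) with 0.8 mM NADPH, acting on compound diluted from 10 mM DMSO stock into 200 mM potassium phosphate pH 7.4 with 0.1% Triton X-100 and 400 µM protocatechuic acid. Made anaerobic by N2 evacuation/sparging plus 0.08 U protocatechuate dioxygenase. Incubated at 37 °C, quenched with acetonitrile, quantified by HPLC against standard curves; no-POR controls.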

Series [6] can be described thus: Stability of the compound in pH 7.4 potassium phosphate buffer assessed as spontaneous compound hydrolysis measured for 150 mins. It is filed as physicochemical. Conditions: pH 7.4, 2.5 h.
Series [7] concerns A549. The series is described as follows: Cytotoxicity against human A549 cells incubated for 52 hrs in oxic condition by sulforhodamine B assay. The class given is functional. The note with it: A549, 52 h. The essentials: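 Normoxic arm: A549 cells at 6000 cells/well, 2 h attachment. Serial dilutions from DMSO stocks, top final concentration 50 µg/mL, in duplicate. Drug exposure 4 h under 95% air/5% CO2, then 48 h aerobic culture. Cytotoxicity read by SRB.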

A short description of series [8]: Stability of the compound in pH 7.4 potassium phosphate buffer assessed as compound hydrolysis after 24 to 48 hrs. It is filed as physicochemical.
For the next series, the target named is Tubulin (Homo sapiens) (UniProt P68371+Q9H4B7+P0DPH7+P68366+Q13509+Q71U36+P04350+Q3ZCM7+P07437+P68363+Q9BQE3+Q6PEY2+Q13885+Q9BVA1+Q9BUF5). The series is described as follows: Inhibition of [3H]colchicine binding to tubulin (unknown origin) at 5 uM incubated for 10 mins by scintillation counting relative to control. The class given is protein-complex assay. The essentials: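 Purified tubulin at 1.0 µM with 5.0 µM [3H]colchicine, in 1.0 M monosodium glutamate (pH 6.6), 0.5 mg/mL BSA, 0.1 M glucose-1-phosphate, 1.0 mM MgCl2, 1.0 mM GTP and 5% DMSO. Incubated 10 min at 37 °C, then filter-bound radioactivity counted. Percent inhibition taken against no-inhibitor controls, corrected for filter binding without tubulin.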

Series [9] relates to A549. The series is described as follows: Ratio of GI50 for human A549 cells in oxic condition to GI50 for anoxic condition. It is filed as functional. The gist of the method:
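A549 cells at 6000 cells/well. Drug exposure 4 h either anaerobic (≤10 ppm O2, preconditioned medium and plates) or under 95% air/5% CO2, then 48 h aerobic. SRB cytotoxicity read in duplicate, top final concentration 50 µg/mL. Ratio taken as oxic over anoxic value.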

A short description of series [10]: Inhibition of bovine brain tubulin polymerisation preincubated for 15 mins followed by GTP addition and measured for 20 mins by turbidimetry based spectrophotometric method. Details: species or system Bos taurus. The gist of the method:
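Bovine brain tubulin at 1.0 mg/mL (10 µM) in 0.8 M monosodium glutamate (pH 6.6) with 4% DMSO and compound. Preincubated 15 min at 30 °C, chilled, then 0.4 mM GTP added. Temperature jumped from 0 to 30 °C; turbidity at 350 nm followed for 20 min. IC50 is the concentration halving extent of assembly.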

Molecules are shown by their SMILES.

Turning to `COc1ccc(/C=C\c2cc(OC)c(OC)c(OC)c2)cc1OP(=O)([O-])[O-].[Na+].[Na+]` [FOSBRETABULIN DISODIUM], the Activity with 4T1 [1] is recorded as above 99%; in the series with 4T1 [2] it was above 90%; with 4T1 [3], 70%.

`COc1ccc(/C=C\c2cc(OC)c(OC)c(OC)c2)c(OC(C)(C)c2ccc([N+](=O)[O-])s2)c1O`: the GI50 (in general, the concentration at which growth is held to half of that of the control) in the series with A549 [4] was 480 nM; with A549 [7], 6000 nM. Also, in [5], the metabolised at 1.5 h amounted to 100%. Besides, the Stability entry in [6] is “Stable”; in [8] it was “Unstable”. Also, the inhibition (in general, the relative decrease from the control value, in per cent) at Tubulin (Homo sapiens) worked out at 43%. Also, in the series with A549 [9], the RatioGI50 was 12.5. The 50% inhibitory concentration (IC50) (as a rule, the midpoint of a concentration-inhibition curve) in series [10] stood at 1300 nM.
